# Compound activity: PubChem BioAssay, Broad Institute
# GASC1 inh – inhibitors of GASC-1 (KDM4C) histone demethylase, primary screen, biochemical, single concentration HTS. inhibition, % at 12.5 µM. Lysine-specific demethylase 4C (Homo sapiens), Q9H3R0. GST-KDM4C 2-372, H3K9me3 peptide, LANCE TR-FRET. hit rate 0.15% among 96,000. AID 720574, 2013;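 active = mean replicate inhibition above about 25%, with at least 55% of replicates also reaching it, limit read from the data, passing the limit was not always enough; inconclusive = only one of those two conditions met; inactive = neither condition met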
# Target sequence (Q9H3R0 2-372 limits assumed): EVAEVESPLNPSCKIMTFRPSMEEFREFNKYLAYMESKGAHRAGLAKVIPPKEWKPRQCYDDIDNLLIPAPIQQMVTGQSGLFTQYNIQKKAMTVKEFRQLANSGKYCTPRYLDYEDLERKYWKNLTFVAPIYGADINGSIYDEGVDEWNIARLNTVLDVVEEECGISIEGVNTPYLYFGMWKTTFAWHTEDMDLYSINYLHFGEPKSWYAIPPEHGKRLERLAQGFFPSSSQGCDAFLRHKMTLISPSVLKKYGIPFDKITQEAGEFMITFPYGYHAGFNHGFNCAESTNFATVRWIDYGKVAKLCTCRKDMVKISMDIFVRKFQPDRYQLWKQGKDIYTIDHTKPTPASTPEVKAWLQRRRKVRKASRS
#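 Material: GST-tagged GASC-1 (JMJD2C) catalytic fragment, aa 2-372. Input: enzyme final amount 10 nM. Medium: HEPES buffer, pH 7.5, plus ascorbate. Reagent: H3K9me3 peptide substrate, Fe(II), 2-oxoglutarate. Doses: single dose. Times: reaction 30 min RT, detection step 1 h RT. Measured by: LANCE TR-FRET. Evaluation: Fall in 671/618 emission ratio as inhibition.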
# T cruzi growth-1 – T. cruzi intracellular proliferation inhibitors, primary screen, cell-based, beta-gal Tulahuen parasites, NIH3T3 host, luminescence; T. cruzi beta-gal in NIH3T3, GalScreen luminescence, 90 h; inhibition, % at 8.34 µM; hit rate 5.9% among 77,000; AID 624255, 2012;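 active = mean inhibition above about 93%, with at least 55% of replicates each passing it, limit read from the data, passing the limit was not always enough; inconclusive = only one of those two conditions holds; inactive = neither condition holds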
# IDH1 R132H inh – inhibitors of IDH1 R132H reductase, primary screen, biochemical, plate reader, single point | Isocitrate dehydrogenase [NADP] cytoplasmic (Homo sapiens), O75874 | diaphorase/resazurin fluorescence, 60 min | inhibition, % at 10 µM | hit rate 0.18% among 70,000 | AID 624101, 2012; in the data active = inhibition above about 34%; inconclusive = no clear call, values can overlap the other calls; inactive = below about 11%
# Target sequence (O75874 whole entry R132H): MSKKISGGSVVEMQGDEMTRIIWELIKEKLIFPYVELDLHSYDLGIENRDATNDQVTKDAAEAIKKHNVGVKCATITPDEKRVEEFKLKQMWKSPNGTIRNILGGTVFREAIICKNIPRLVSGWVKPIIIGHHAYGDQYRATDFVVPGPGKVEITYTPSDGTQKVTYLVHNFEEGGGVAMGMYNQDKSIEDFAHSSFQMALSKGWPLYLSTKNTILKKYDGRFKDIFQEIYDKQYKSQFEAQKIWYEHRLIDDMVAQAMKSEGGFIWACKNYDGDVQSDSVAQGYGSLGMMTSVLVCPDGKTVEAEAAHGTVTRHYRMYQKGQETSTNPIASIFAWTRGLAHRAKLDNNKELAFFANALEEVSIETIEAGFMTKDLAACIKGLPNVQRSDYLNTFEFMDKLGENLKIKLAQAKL
# T cruzi growth-2 – T. cruzi intracellular proliferation inhibitors, confirmation, cell-based, NIH3T3 host, beta-gal parasite, luminescence, cherry-pick. shares compounds with T cruzi growth-1. AID 651739, 2012. inhibition, % at 8.35 µM. T. cruzi beta-gal in NIH3T3, GalScreen luminescence, 90 h. hit rate 72% among 5,600;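 active = mean replicate inhibition above about 95% and at least 55% of replicates individually reaching it, limit read from the data; inconclusive = only one of the two criteria is met; inactive = neither criterion is met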
# T cruzi growth-3 – inhibitors of intracellular T. cruzi replication, confirmation, NIH3T3 host cells, beta-gal parasites, cherry-pick, set 2 | shares compounds with T cruzi growth-1 | T. cruzi beta-gal in NIH3T3, GalScreen luminescence, 90 h | inhibition, % at 2.09 µM | hit rate 21% among 5,600 | AID 651740, 2012;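 active = mean inhibition above about 95%, with at least 55% of replicates also reaching it, limit read from the data; inconclusive = meets just one of the two conditions; inactive = meets neither condition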
# 3T3 cytotox – cytotoxicity in mouse NIH/3T3 fibroblasts, confirmation, cytotoxicity control for T. cruzi proliferation inhibitor project, cell-based, cherry-pick, single point. shares compounds with T cruzi growth-1. NIH/3T3 viability, CellTiter-Glo ATP luminescence, 90 h. cytotoxicity (signal decrease), % at 8.35 µM. hit rate 14% among 5,600;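 active = mean signal decrease across replicates above about 35% based on untreated-well scatter, with enough replicates individually passing, limit read from the data; inconclusive = no rule stated though some were filed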
# 3T3 cytotox 2 – NIH/3T3 fibroblast cytotoxicity, confirmation, cytotoxicity control, cell-based, cherry-pick, single point, set 2 | shares compounds with T cruzi growth-1 | NIH/3T3 viability, CellTiter-Glo ATP luminescence, 90 h | inhibition, % at 24.9 µM | hit rate 56% among 5,600 | AID 651744, 2012;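 active = mean loss of cell viability signal at or above a set limit, and enough replicates individually reaching it; inconclusive = meets only the mean limit or only the replicate share; inactive = meets neither condition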
# Numbers stand for hits; . = inactive; ? = inconclusive; / = not tested or not shown; ! = repeats disagree. This is one part of a sample in which hits are shown more often than they occur.
SMILES,GASC1 inh,T cruzi growth-1,IDH1 R132H inh,T cruzi growth-2,T cruzi growth-3,3T3 cytotox,3T3 cytotox 2
COc1ccccc1S(=O)(=O)N(C)C[C@H]1Oc2cc(/C=C/c3ccccc3)ccc2S(=O)(=O)N([C@H](C)CO)C[C@H]1C,.,122,.,102,104,43,51
CC(=O)N1CCCCN2[C@H](C1)[C@H](c1ccc(-c3cccc(C)c3)cc1)[C@@H]2CO,.,.,/,/,/,/,/
COc1ccc(N2C(=O)N(c3ccc(F)cc3)C(=O)C2CC(=O)Nc2ccc(F)cc2)cc1 (stereo unspecified),/,/,.,/,/,/,/
Cc1noc(C)c1NC(=O)N(C)C[C@@H]1OCc2cn(nn2)CCCC(=O)N([C@H](C)CO)C[C@@H]1C,.,?,.,.,.,.,.
C[C@H]1CN([C@@H](C)CO)S(=O)(=O)c2ccc(Br)cc2O[C@@H]1CN(C)Cc1cccc(F)c1,.,?,/,99,.,.,103
CCn1c(SCC(=O)Nc2ccccc2F)nnc1-c1ccccc1F,/,/,.,/,/,/,/
COc1cccc(-c2ccc3c(c2)O[C@H](CN(C)C(=O)C2CCOCC2)[C@H](C)CN([C@@H](C)CO)S3(=O)=O)c1,.,/,.,/,/,/,/
Cc1noc(C)c1NC(=O)Nc1ccc2c(c1)C(=O)N([C@@H](C)CO)C[C@H](C)[C@H](CN(C)Cc1ccc(C(F)(F)F)cc1)OCCCC[C@H](C)O2,.,.,/,/,/,/,/
CCOc1ccc(Nc2ncnc3c2ncn3-c2ccc(OCC)cc2)cc1,/,/,.,/,/,/,/
COc1ccccc1CNC(=O)C[C@H]1CC[C@@H]2[C@H](COC[C@@H](O)CN2Cc2cccc(-c3ccncc3)c2)O1,.,?,/,95.6,.,.,58.8
C[C@H]1CCCCO[C@H](CN(C)Cc2ccc(C(F)(F)F)cc2)[C@@H](C)CN([C@@H](C)CO)C(=O)c2cc(NC(=O)Nc3cccc4ccccc34)ccc2O1,.,?,/,97,109,.,.
C[C@@H]1CCCCO[C@@H](CN(C)Cc2ccc(C(F)(F)F)cc2)[C@H](C)CN([C@H](C)CO)C(=O)c2cc(NS(=O)(=O)c3ccc(Cl)cc3)ccc2O1,.,.,.,/,/,/,/
CC(C)NC(=O)N(C)C[C@@H]1Oc2ccc(NC(=O)Cn3cnnn3)cc2C(=O)N([C@@H](C)CO)C[C@H]1C,.,.,/,/,/,/,/
O=C(CC1(O)C(=O)N(Cc2ccccc2)c2ccc(Br)cc21)c1ccccc1[N+](=O)[O-] (stereo unspecified),/,/,.,/,/,/,/
Cc1ccc(S(=O)(=O)NC2(C(F)(F)F)C(=O)N(CC3CCCO3)C3=C2C(=O)CC(C)(C)C3)cc1 (stereo unspecified),/,/,.,/,/,/,/
COc1ccc(NC(=O)N(C)C[C@@H]2OCCCC[C@@H](C)Oc3ccc(NC(=O)Nc4ccc5c(c4)OCO5)cc3C(=O)N([C@H](C)CO)C[C@H]2C)cc1,.,.,.,/,/,/,/
C[C@@H]1CCCCO[C@@H](CN(C)C(=O)C2CCCCC2)[C@@H](C)CN([C@@H](C)CO)C(=O)c2cc(NC(=O)Nc3cccc4ccccc34)ccc2O1,.,110,/,106,.,.,.
C[C@H](CO)N1C[C@H](C)[C@H](CN(C)Cc2ccc(C(F)(F)F)cc2)Oc2ccc(NC(=O)c3ccncc3)cc2CC1=O,.,.,.,/,/,/,/
C=CCN(CC=C)C(=O)Cc1ccc(Br)cc1,/,/,.,/,/,/,/
COCC(=O)N1[C@H](C#N)[C@@H](c2ccccc2)[C@@H]1CO,.,.,/,/,/,/,/
Cc1noc(C)c1S(=O)(=O)Nc1ccc2c(c1)C(=O)N([C@H](C)CO)C[C@H](C)[C@H](CN(C)Cc1ccc(C(=O)Nc3ccccc3N)cc1)O2,.,/,/,/,/,/,/
C[C@H](CO)N1C[C@H](C)[C@@H](CN(C)Cc2cccnc2)Oc2cc(C#CC3CCCCC3)ccc2S1(=O)=O,.,.,/,/,/,/,/
NS(=O)(=O)c1ccc(NC(=O)CSc2nnc(-c3ccccc3F)n2-c2ccccc2)cc1,/,/,.,/,/,/,/
C[C@@H]1CN([C@@H](C)CO)C(=O)c2cc(/C=C/c3ccccc3)cnc2O[C@@H]1CN(C)C(=O)Nc1ccccc1F,.,109,.,.,.,.,24
COc1ccc(S(=O)(=O)N(C)C[C@@H]2Oc3cc(C#CC4CCCCC4)ccc3S(=O)(=O)N([C@@H](C)CO)C[C@@H]2C)cc1,.,111!,.,.,.,.,59
SMILES,GASC1 inh,T cruzi growth-1,IDH1 R132H inh,T cruzi growth-2,T cruzi growth-3,3T3 cytotox,3T3 cytotox 2
C[C@H](CO)N1C[C@H](C)[C@H](CN(C)Cc2ccc(Oc3ccccc3)cc2)Oc2ccc(NC(=O)Nc3ccc4c(c3)OCO4)cc2C1=O,.,110.3,/,102.3,.,.,32.0
OC[C@@H]1[C@@H](c2ccc(/C=C/c3ccccc3)cc2)[C@@H]2CN(Cc3cccnc3)CCCCN12,.,?,/,104.0,.,45.9,103.3
Cc1c(NC(=O)CN(c2ccc(F)c(Cl)c2)S(C)(=O)=O)cccc1[N+](=O)[O-],/,/,.,/,/,/,/
Cc1noc(C)c1NC(=O)Nc1ccc2c(c1)C(=O)N([C@@H](C)CO)C[C@@H](C)[C@H](CN(C)Cc1ccc(C(F)(F)F)cc1)OCCCC[C@H](C)O2,.,.,/,/,/,/,/
CC(C)C#Cc1ccc2c(c1)O[C@@H](CN(C)C(=O)C1CCCCC1)[C@H](C)CN([C@H](C)CO)S2(=O)=O,.,103.8,/,102.9,.,?,105.2
Cc1c(Cl)cccc1NC(=O)CSc1nnc(-c2ccc(NC(=O)c3ccccc3Br)cc2)n1C,/,/,.,/,/,/,/
CC(C)OCCCNc1ncnc(N)c1[N+](=O)[O-],/,/,.,/,/,/,/
C[C@H]1CN([C@@H](C)CO)S(=O)(=O)c2ccc(C3=CCCC3)cc2O[C@H]1CN(C)C(=O)C1CCCCC1,.,.,/,/,/,/,/
N#C[C@@H]1[C@@H](c2ccc(C#CC3CCCC3)cc2)[C@H](CO)N1C(=O)Nc1ccc(F)cc1,.,.,/,/,/,/,/
OC[C@H]1[C@@H](c2ccc(C#Cc3ccccc3)cc2)[C@H]2CN(Cc3cncnc3)CCCCN21,.,.,/,/,/,/,/
CCCN(C)C[C@H]1Oc2cc(C#Cc3ccccc3OC)ccc2S(=O)(=O)N([C@@H](C)CO)C[C@H]1C,.,97,.,106,.,.,105
C[C@H]1CCCCO[C@H](CN(C)C(=O)Nc2ccc(C(F)(F)F)cc2)[C@@H](C)CN([C@@H](C)CO)C(=O)c2cc(NC(=O)Nc3cccc4ccccc34)ccc2O1,.,103.3,/,109.4,108.6,.,.
O=C(CSc1nc2ccc([N+](=O)[O-])cc2s1)Nc1ccc(Br)cc1Cl,/,/,.,/,/,/,/
Cc1ccc(S(=O)(=O)Nc2ccc3c(c2)C(=O)N([C@@H](C)CO)C[C@@H](C)[C@H](CN(C)Cc2ccc(-c4ccccc4)cc2)O3)cc1,.,.,/,/,/,/,/
O=C(C[C@H]1CC[C@@H]2[C@H](COC[C@H](O)CN2Cc2ccccc2)O1)N1CCOCC1,.,123,/,.,.,.,.
O=C(CSc1nc(O)cc(=O)[nH]1)Nc1cccc(C(F)(F)F)c1,/,/,.,/,/,/,/
CC=Cc1ccc2n(c1=O)C[C@@H]1[C@@H](CO)[C@H](C(=O)N3CCCCC3)N(CC3CC3)[C@H]21 (mixture of isomers),.,.,/,/,/,/,/
